Reference: PMC7985749 (CNS Drugs, 2021)

Experiments:
[1] = Plasma pharmacokinetics, single ascending dose; assay type: in vivo, human; details: for Tmax / half-life / AUC(0-inf) / AUC(0-t) / Cmax / Vd/F: human, plasma
KDM1A = KDM1A (Homo sapiens, UniProt O60341); assay: Chemoprobe-based KDM1A target engagement in PBMCs; assay type: in vivo
[2] = 28-day GLP toxicology study in rats; details: rat, in vivo, oral
[3] = Neuropsychological assessments; assay type: in vivo, human; details: SAD, MAD, or CSF cohorts
Procedure, shortened: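 Tests were VAS, LSEQ, WCST and Sternberg, run within the neurological evaluation. The trial was single-centre, randomized, double-blind and placebo-controlled in healthy volunteers. Dosing was oral: single doses of 0.2–4 mg (young males), 5 daily doses of 0.2–4 mg/day (young males and females), or 2.5 mg/day for 5 days (older adults). Assessments followed the scheduled timepoints.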

[4] = Safety and tolerability, all study stages; assay type: in vivo, human
[5] = Rodent models: therapeutic effect versus hematopoietic impact; assay type: in vivo; details: rodents

SMILES: Nc1nnc(CN[C@@H]2C[C@H]2c2ccc(OCc3ccccc3)cc2)o1 [vafidemstat]
- Variability, overall coefficient of variation ([1]; SAD and MAD cohorts, plasma PK): ≤ 30%
- Tmax ([1]; both, oral): 0.5 to 2 h
- half-life ([1]; both, oral): 1200 to 1800 min
- AUC(0-inf) ([1]; male, po, 0.2 mg): 30.9 ng·h/mL
- AUC(0-t) ([1]; male, po, 0.2 mg): 28 ng·h/mL
- Cmax ([1]; male, po, 0.2 mg): 1.11 ng/mL
- Tmax ([1]; male, po, 0.2 mg): 2.75 h
- Vd/F ([1]; male, po, 0.2 mg): 260 L
- half-life ([1]; male, po, 0.2 mg): 1680 min
- AUC(0-inf) ([1]; male, po, 0.6 mg): 90.7 ng·h/mL
- AUC(0-t) ([1]; male, po, 0.6 mg): 83.3 ng·h/mL
- Cmax ([1]; male, po, 0.6 mg): 3.21 ng/mL
- Tmax ([1]; male, po, 0.6 mg): 1.83 h
- Vd/F ([1]; male, po, 0.6 mg): 256 L
- half-life ([1]; male, po, 0.6 mg): 1620 min
- AUC(0-inf) ([1]; male, po, 1.5 mg): 428 ng·h/mL
- AUC(0-t) ([1]; male, po, 1.5 mg): 297 ng·h/mL
- Cmax ([1]; male, po, 1.5 mg): 11.9 ng/mL
- Tmax ([1]; male, po, 1.5 mg): 0.92 h
- Vd/F ([1]; male, po, 1.5 mg): 213 L
- half-life ([1]; male, po, 1.5 mg): 2460 min
- AUC(0-inf) ([1]; male, po, 2.5 mg): 438 ng·h/mL
- AUC(0-t) ([1]; male, po, 2.5 mg): 402 ng·h/mL
- Cmax ([1]; male, po, 2.5 mg): 18.8 ng/mL
- Tmax ([1]; male, po, 2.5 mg): 1.58 h
- Vd/F ([1]; male, po, 2.5 mg): 203 L
- half-life ([1]; male, po, 2.5 mg): 1500 min
- AUC(0-inf) ([1]; male, po, 4 mg): 568 ng·h/mL
- AUC(0-t) ([1]; male, po, 4 mg): 550 ng·h/mL
- Cmax ([1]; male, po, 4 mg): 38 ng/mL
- Tmax ([1]; male, po, 4 mg): 1.71 h
- Vd/F ([1]; male, po, 4 mg): 204 L
- half-life ([1]; male, po, 4 mg): 1200 min
- Maximum KDM1A TE values (KDM1A; MAD, at 108 h after first dose (12 h after last dose), PBMCs): up to 90%
- KDM1A binding in PBMCs (KDM1A; SAD and MAD): dose-dependent manner
- Maximum KDM1A TE (KDM1A; SAD cohorts, 4 mg, at 12 h, PBMCs): around 80%
- KDM1A TE peak versus plasma exposure (KDM1A; at Cmax,ss of ~ 30 ng/mL and AUCss of ~ 500 ng·h/mL): ~ 90%
- KDM1A TE (KDM1A; older adult population, evaluable sample from a single individual): 85.6%
- NOAEL at 28 days [2]: 0.2 mg/kg
- Sleeping or awakening patterns (LSEQ) [3]: did not disrupt sleeping or awakening patterns
- Somnolence and potential for abuse (VAS) [3]: did not provoke somnolence or reveal a potential for abuse
- WCST or Sternberg test ([3]; any dose level or parameter): No significant differences
- Serious adverse events (SAEs) ([4]; during the study): No SAEs
- Changes over time in hematological, biochemical, urinalysis parameters, vital signs, ECG values ([4]; planned SAD or MAD (including older adult) cohorts): No significant changes
- Number of AEs reported by subjects receiving vafidemstat ([4]; three study stages (SAD, MAD, older adult), 120 AEs in total): 90
- Number of TEAEs possibly or probably related to the study drug ([4]; volunteers treated with vafidemstat, three study stages, 108 TEAEs in total): 79
- Window between the therapeutic effect and hematopoietic impact [5]: 30 fold
